The source of these data is ChEMBL document CHEMBL1121917, “Structure--activity relationships in a broad-spectrum anthelmintic series. Acid chloride phenylhydrazones. 1. Aryl substitutions and chloride variations” (1981).

The species named for assay [1] is Mus musculus. Nature of the assay: Percent clearance of Syphacaia obvelata from mouse after oral treatment of 0.57 mg/mouse/day. The assay is classed as functional. The method in brief: (§1)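 Mice naturally carrying Syphacia obvelata were experimentally infected with Nematospiroides dubius and Hymenolepis nana, then grouped after a 2-week prepatency. Finely ground compound was suspended in aqueous 0.10% carboxymethylcellulose, 0.04% polysorbate 80 and 0.0042% polyparaben, and 0.1 mL was given orally by cannula once daily for 4 days to five mice. Necropsy followed 2 days later, scoring presence or absence of each parasite. Control clearance was subtracted from the treated clearance.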

Assay [2] is filed under the species Mus musculus. As to the kind of experiment: Percent clearance of Nematospiroides dubius from mouse after oral treatment of 0.57 mg/mouse/day. The assay is classed as functional. In outline:
as §1

Assay [3] deals with Ovis aries. As to the kind of experiment: Percent reduction in Oesophagostomum eggs per gram, after treatment of 200 mg/kg dose of compound perorally in sheep. The assay is classed as functional, Egg. The conditions noted are these: route oral. In outline:
(§2)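 Naturally parasitized lambs were dosed orally at the stated mg/kg. Dosing was either as a suspension of finely ground compound by stomach tube, or as ground compound weighed into gelatin capsules and given by balling gun. Activity was scored by the clinical test method: the decrease in posttreatment helminth eggs per gram.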

Assay [4] has as its system Ovis aries. Nature of the assay: Percent reduction in Trichostrongylus eggs per gram, after treatment of 200 mg/kg dose of compound perorally in sheep. The assay is classed as functional, Egg. The conditions noted are these: route oral. In outline: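 Lambs naturally parasitized with helminths. Finely ground compound was given orally, either as an aqueous suspension by stomach tube or weighed into gelatin capsules given by balling gun. Activity was assessed by the clinical test method: the reduction in helminth egg counts after treatment.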

Assay [5] has as its system Ovis aries. Nature of the assay: Percent reduction in Trichostrongylus eggs per gram, after treatment with 400 mg/kg dose of compound perorally in sheep. Particulars: route oral. The assay is classed as functional, Egg. In outline:
(§3)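 Naturally parasitized lambs, dosed orally either with a suspension by stomach tube or with finely ground compound in gelatin capsules by balling gun. Activity was scored by the clinical test method, meaning a significant fall in helminth egg counts after treatment.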

Assay [6] relates to Ovis aries. Nature of the assay: Percent reduction in Strongyloides eggs per gram, after treatment with 400 mg/kg dose of compound perorally in sheep. The assay is classed as functional, Egg. Particulars: route oral. In outline:
as §3

Assay [7] is filed under the species Canis familiaris. As to the kind of experiment: Percent reduction in Uncinaria eggs per gram, after oral treatment of 75 mg/dog dose of compound in a single treatment. The assay is classed as functional, Canis lupus familiaris, Egg.
Assay [8] concerns Ovis aries. As to the kind of experiment: Percent reduction in Strongyloides eggs per gram, after treatment with 200 mg/kg dose of compound perorally in sheep. The assay is classed as functional, Egg. Particulars: route oral. The method in brief:
as §3

Assay [9] deals with Ovis aries. As to the kind of experiment: Percent reduction in Ostertagia eggs per gram, after treatment of 200 mg/kg dose of compound perorally in sheep. The assay is classed as functional, Egg. Particulars: route oral. In outline: as §2
The species entered for assay [10] is Canis familiaris. As to the kind of experiment: Percent reduction in Toxascaris eggs per gram, after oral treatment of 75 mg/dog dose of compound in a single treatment. The assay is classed as functional, Canis lupus familiaris, Egg. The method in brief: (§4)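 Dogs naturally infected with Toxascaris leonina were experimentally infected with mixed Ancylostoma caninum and Uncinaria stenocephala larvae. Finely ground compound was given orally in gelatin capsules. Three egg count determinations were made before and three after treatment in each experiment.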

The species named for assay [11] is Mus musculus. As to the kind of experiment: Percent clearance of Nematospiroides dubius from mouse after oral treatment of 0.45 mg/mouse/day. The assay is classed as functional. In outline: as §1
In assay [12] the test system is Ovis aries. As to the kind of experiment: Percent reduction in Trichuris eggs per gram, after treatment with 400 mg/kg dose of compound perorally in sheep. The assay is classed as functional, Egg. Particulars: route oral. In outline:
as §3

Assay [13] deals with Ovis aries. As to the kind of experiment: Percent reduction in Ostertagia eggs per gram, after treatment with 400 mg/kg dose of compound perorally in sheep. The assay is classed as functional, Egg. Particulars: route oral. The method in brief:
as §3

The species entered for assay [14] is Mus musculus. Nature of the assay: Percent clearance of Syphacaia obvelata from mouse after oral treatment of 0.45 mg/mouse/day. The assay is classed as functional. In outline:
as §1

In assay [15] the test system is Ovis aries. Nature of the assay: Percent reduction in Haemonchus eggs per gram, after treatment with 400 mg/kg dose of compound perorally in sheep. The assay is classed as functional, Egg. Particulars: route oral. The method in brief: as §2
In assay [16] the test system is Ovis aries. Nature of the assay: Percent reduction in Haemonchus eggs per gram, after treatment of 200 mg/kg dose of compound perorally in sheep. The assay is classed as functional, Egg. The conditions noted are these: route oral. In outline:
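Naturally parasitized lambs received compound orally, either as the aqueous suspension by stomach tube or as finely ground powder in gelatin capsules by balling gun. Activity was judged by the clinical test method, as a significant decrease in posttreatment helminth egg counts.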

Assay [17] relates to Ovis aries. Nature of the assay: Percent reduction in Trichuris eggs per gram, after treatment with 200 mg/kg dose of compound perorally in sheep. The assay is classed as functional, Egg. The conditions noted are these: dose 200 mg/kg; route oral. The method in brief:
as §3

The species entered for assay [18] is Mus musculus. As to the kind of experiment: Percent clearance of Nematospiroides dubius from mouse after oral treatment of 1.87 mg/mouse/day. The assay is classed as functional. In outline:
as §1

Assay [19] is filed under the species Canis familiaris. Nature of the assay: Percent reduction in Uncinaria eggs per gram, after oral treatment of 100 mg/dog dose of compound in a single treatment. The assay is classed as functional, Canis lupus familiaris, Egg. In outline: as §4
Assay [20] is filed under the species Canis familiaris. As to the kind of experiment: Percent reduction in Uncinaria eggs per gram, after oral treatment of 200 mg/dog dose of compound in a single treatment. The assay is classed as functional, Canis lupus familiaris, Egg. The method in brief: as §4
The species named for assay [21] is Canis familiaris. Nature of the assay: Percent reduction in Toxascaris eggs per gram, after oral treatment of 200 mg/dog dose of compound in a single treatment. The assay is classed as functional, Canis lupus familiaris, Egg. The method in brief:
as §4

The species entered for assay [22] is Canis familiaris. Nature of the assay: Percent reduction in Toxascaris eggs per gram, after oral treatment of 100 mg/dog dose of compound in a single treatment. The assay is classed as functional, Canis lupus familiaris, Egg. In outline: as §4
The species entered for assay [23] is Mus musculus. Nature of the assay: Percent clearance of Syphacaia obvelata from mouse after oral treatment of 1.87 mg/mouse/day. The assay is classed as functional. The method in brief:
as §1

Assay [24] is filed under the species Mus musculus. Nature of the assay: Percent clearance of Hymenolepis nana from mouse after oral treatment of 7.5 mg/mouse/day. The assay is classed as functional. In outline: as §1
Assay [25] is filed under the species Mus musculus. Nature of the assay: Percent clearance of Nematospiroides dubius from mouse after oral treatment of 7.55 mg/mouse/day. The assay is classed as functional. The method in brief:
as §1

Molecules are shown by their SMILES.

As for `Cl/C(=N\Nc1ccccc1)c1cc(Cl)cc(Cl)c1`, the Parasite_Clearance in the assay listed under Mus musculus [1] came out at 25%; in the assay filed under Mus musculus [2], 0%.

With `Fc1c(F)c(F)c(/C(Cl)=N/Nc2ccccc2)c(F)c1F`, the Reduction in the assay on Ovis aries [3] was determined as 100%; with Ovis aries [4], 0%; with Ovis aries [5], 96%; in the assay on Ovis aries [6], 99%; in the assay filed under Canis familiaris [7], 100%; in the assay on Ovis aries [8], 93%. The Reduction in the assay with Ovis aries [9] came to 93%; in the assay filed under Canis familiaris [10] it was 71.4%; in the assay with Ovis aries [12] it was 88%; with Ovis aries [13], 95%; in the assay on Ovis aries [15], 96%; with Ovis aries [16], 85%. Moreover, the Reduction with Ovis aries [17] turned out to be 10%. Moreover, the Parasite_Clearance in the assay filed under Mus musculus [11] and in the assay filed under Mus musculus [14] was 0% in each case.

Consider `Cl/C(=N\Nc1ccccc1)c1ccc(I)cc1`, for which the Parasite_Clearance in the assay filed under Mus musculus [18] came to 80%; in the assay filed under Mus musculus [23] it was 100%. Moreover, the Reduction is on record as 41% in the assay filed under Canis familiaris [19], 63% in the assay listed under Canis familiaris [20], 100% in the assay listed under Canis familiaris [21] and 0% in the assay listed under Canis familiaris [22].

For the compound `O=[N+]([O-])c1ccc(/C(Cl)=N/Nc2ccccc2)cc1`, the Parasite_Clearance in the assay listed under Mus musculus [24] and in the assay listed under Mus musculus [25] was 0% each time.
